ChEMBL document CHEMBL3112482, “Nonclassical antifolates, part 5. Benzodiazepine analogs as a new class of DHFR inhibitors: synthesis, antitumor testing and molecular modeling study” (Eur J Med Chem, 2014)

Assays:
[1] = system: SNB-75; experiment: Growth inhibition of human SNB75 cells at 10 uM after 48 hrs; type: functional; conditions: SNB-75, 48 h, read-out: GI
In short: (§1)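 NCI 60-cell-line disease-oriented human tumor panel, single-dose primary screen at 10 µM. Data given as mean-graph percent growth of treated cells, reported as percent growth inhibition (GI %).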

[2] = system: K562; experiment: Growth inhibition of human K562 cells at 10 uM after 48 hrs; type: functional; conditions: K562, 48 h, read-out: GI
In short: (§2)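 Single-dose primary screen in the NCI 60 human tumour cell line panel, run at the NCI facility. The panel covers nine subpanels: leukaemia, non-small cell lung, colon, CNS, melanoma, ovarian, renal, prostate and breast. Read-out was percent growth of treated cells, shown as a mean graph and reported as percent growth inhibition.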

[3] = system: MDA-MB-435; experiment: Growth inhibition of human MDA-MB-435 cells at 10 uM after 48 hrs; type: functional; conditions: MDA-MB-435, 48 h, read-out: GI; in short: as §2
[4] = Growth inhibition of human EKVX cells at 10 uM after 48 hrs; type: functional; conditions: read-out: GI; in short: as §2
[5] = system: SK-OV-3; experiment: Growth inhibition of human SKOV3 cells at 10 uM after 48 hrs; type: functional; conditions: SK-OV-3, 48 h, read-out: GI; in short: as §1
[6] = molecular target: T1, Dihydrofolate reductase (Bos taurus, UniProt P00376); experiment: Inhibition of bovine liver DHFR measured for every 1 min of 10 mins
T1 sequence (P00376 whole entry): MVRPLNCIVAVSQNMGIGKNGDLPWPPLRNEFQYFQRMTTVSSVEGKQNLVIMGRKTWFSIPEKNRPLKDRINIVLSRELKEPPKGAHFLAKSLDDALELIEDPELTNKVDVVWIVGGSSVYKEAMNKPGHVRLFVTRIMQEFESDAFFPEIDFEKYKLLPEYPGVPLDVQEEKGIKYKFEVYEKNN

[7] = system: HL-60(TB); experiment: Growth inhibition of human HL-60(TB) cells at 10 uM after 48 hrs; type: functional; conditions: HL-60, 48 h, read-out: GI
In short: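 NCI 60-cell-line human tumour panel covering nine subpanels (leukaemia, non-small cell lung, colon, CNS, melanoma, ovarian, renal, prostate, breast), run at the NCI facility. Primary screen tested a single dose of each compound. Read-out was percent growth of treated cells versus untreated cells, reported from the mean graph as percentage growth inhibition.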

[8] = system: MCF7; experiment: Growth inhibition of human MCF7 cells at 10 uM after 48 hrs; type: functional; conditions: MCF7, 48 h, read-out: GI; in short: as §2
[9] = system: PC-3; experiment: Growth inhibition of human PC3 cells at 10 uM after 48 hrs; type: functional; conditions: PC-3, 48 h, read-out: GI; in short: as §2
[10] = system: MDA-MB-231; experiment: Growth inhibition of human MDA-MB-231 cells at 10 uM after 48 hrs; type: functional; conditions: MDA-MB-231, 48 h, read-out: GI; in short: as §2
[11] = Growth inhibition of human NCI-ADR-RES cells at 10 uM after 48 hrs; type: functional; conditions: read-out: GI; in short: as §2
[12] = system: ACHN; experiment: Growth inhibition of human ACHN cells at 10 uM after 48 hrs; type: functional; conditions: read-out: GI; in short: as §2
[13] = system: HOP-62; experiment: Growth inhibition of human HOP62 cells at 10 uM after 48 hrs; type: functional; conditions: HOP-62, 48 h, read-out: GI; in short: as §2
[14] = system: SR; experiment: Growth inhibition of human SR cells at 10 uM after 48 hrs; type: functional; conditions: read-out: GI; in short: as §1
[15] = Growth inhibition of human SF539 cells at 10 uM after 48 hrs; type: functional; conditions: SF-539, 48 h, read-out: GI; in short: as §1
[16] = system: T47D; experiment: Growth inhibition of human T47D cells at 10 uM after 48 hrs; type: functional; conditions: read-out: GI; in short: as §1
[17] = system: NCI-H23; experiment: Growth inhibition of human NCI-H23 cells at 10 uM after 48 hrs; type: functional; conditions: NCI-H23, 48 h, read-out: GI; in short: as §2
[18] = system: NCI-H322M; experiment: Growth inhibition of human NCI-H322M cells at 10 uM after 48 hrs; type: functional; conditions: read-out: GI; in short: as §2
[19] = system: SF-268; experiment: Growth inhibition of human SF268 cells at 10 uM after 48 hrs; type: functional; conditions: SF-268, 48 h, read-out: GI; in short: as §1
[20] = system: SNB-19; experiment: Growth inhibition of human SNB19 cells at 10 uM after 48 hrs; type: functional; conditions: SNB-19, 48 h, read-out: GI; in short: as §1
[21] = system: SK-MEL-28; experiment: Growth inhibition of human SK-MEL-28 cells at 10 uM after 48 hrs; type: functional; conditions: SK-MEL-28, 48 h, read-out: GI; in short: as §1
[22] = system: TK-10; experiment: Growth inhibition of human TK10 cells at 10 uM after 48 hrs; type: functional; conditions: TK-10, 48 h, read-out: GI; in short: as §1
[23] = system: SK-MEL-5; experiment: Growth inhibition of human SK-MEL-5 cells at 10 uM after 48 hrs; type: functional; conditions: SK-MEL-5, 48 h, read-out: GI; in short: as §1
[24] = system: SK-MEL-2; experiment: Growth inhibition of human SK-MEL-2 cells at 10 uM after 48 hrs; type: functional; conditions: SK-MEL-2, 48 h, read-out: GI; in short: as §1
[25] = system: A549; experiment: Growth inhibition of human A549 cells at 10 uM after 48 hrs; type: functional; conditions: A549, 48 h, read-out: GI; in short: as §2
[26] = system: NCI-H226; experiment: Growth inhibition of human NCI-H226 cells at 10 uM after 48 hrs; type: functional; conditions: NCI-H226, 48 h, read-out: GI; in short: as §2
[27] = Growth inhibition of human OVCAR4 cells at 10 uM after 48 hrs; type: functional; conditions: OVCAR-4, 48 h, read-out: GI; in short: as §2
[28] = system: OVCAR-3; experiment: Growth inhibition of human OVCAR3 cells at 10 uM after 48 hrs; type: functional; conditions: OVCAR-3, 48 h, read-out: GI; in short: as §2
[29] = system: U-251; experiment: Growth inhibition of human U251 cells at 10 uM after 48 hrs; type: functional; conditions: U-251, 48 h, read-out: GI; in short: as §1
[30] = Growth inhibition of human OVCAR5 cells at 10 uM after 48 hrs; type: functional; conditions: OVCAR-5, 48 h, read-out: GI; in short: as §2
[31] = Growth inhibition of human Hs 578T cells at 10 uM after 48 hrs; type: functional; conditions: read-out: GI; in short: as §2
[32] = system: Malme-3M; experiment: Growth inhibition of human MALME-3M cells at 10 uM after 48 hrs; type: functional; conditions: read-out: GI; in short: as §2
[33] = system: OVCAR-8; experiment: Growth inhibition of human OVCAR8 cells at 10 uM after 48 hrs; type: functional; conditions: OVCAR-8, 48 h, read-out: GI; in short: as §2
[34] = system: SW-620; experiment: Growth inhibition of human SW620 cells at 10 uM after 48 hrs; type: functional; conditions: SW-620, 48 h, read-out: GI; in short: as §1
[35] = Growth inhibition of human UO31 cells at 10 uM after 48 hrs; type: functional; conditions: UO-31, 48 h, read-out: GI; in short: as §1
[36] = Cytotoxicity against human renal cancer cells at 10 uM after 48 hrs; type: functional; conditions: Cancer cell lines
[37] = Cytotoxicity against human non-small cell lung cancer cells at 10 uM after 48 hrs; type: functional; conditions: Cancer cell lines; in short: as §2
[38] = Cytotoxicity against human leukemia cells at 10 uM after 48 hrs; type: functional; conditions: Leukemia cell

Nc1nc2c(c(-c3ccc(Br)cc3)n1)CCC/C2=C\c1ccc(Br)cc1
inhibition of growth at 10 µM [1]: < 30% | inhibition of growth at 10 µM [2]: < 30% | inhibition of growth at 10 µM [3]: 63.2% | inhibition of growth at 10 µM [4]: < 30% | inhibition of growth at 10 µM [5]: < 30% | IC50 [6]: 16 µM | inhibition of growth at 10 µM [7]: < 30% | inhibition of growth at 10 µM [8]: 61.4% | inhibition of growth at 10 µM [9]: < 30% | inhibition of growth at 10 µM [10]: < 30% | inhibition of growth at 10 µM [11]: < 30% | inhibition of growth at 10 µM [12]: < 30% | inhibition of growth at 10 µM [13]: < 30% | inhibition of growth at 10 µM [14]: 54.1% | inhibition of growth at 10 µM [15]: < 30% | inhibition of growth at 10 µM [16]: < 30% | inhibition of growth at 10 µM [17]: < 30% | inhibition of growth at 10 µM [18]: < 30% | inhibition of growth at 10 µM [19]: < 30% | inhibition of growth at 10 µM [20]: < 30% | inhibition of growth at 10 µM [21]: < 30% | inhibition of growth at 10 µM [22]: < 30% | inhibition of growth at 10 µM [23]: < 30% | inhibition of growth at 10 µM [24]: < 30% | inhibition of growth at 10 µM [25]: < 30% | inhibition of growth at 10 µM [26]: < 30% | inhibition of growth at 10 µM [27]: < 30% | inhibition of growth at 10 µM [28]: < 30% | inhibition of growth at 10 µM [29]: 65.2% | inhibition of growth at 10 µM [30]: < 30% | inhibition of growth at 10 µM [31]: < 30% | inhibition of growth at 10 µM [32]: < 30% | inhibition of growth at 10 µM [33]: < 30% | inhibition of growth at 10 µM [34]: < 30% | inhibition of growth at 10 µM [35]: < 30%

Clc1ccc(/C=C2\CCCC3=C(c4ccc(Cl)cc4)Nc4ccccc4N=C32)cc1
inhibition of growth at 10 µM [1]: < 30% | inhibition of growth at 10 µM [2]: 52.8% | inhibition of growth at 10 µM [3]: 88.2% | inhibition of growth at 10 µM [4]: < 30% | inhibition of growth at 10 µM [5]: < 30% | CC50 [36]: 64 µM | GI50 [36]: 3.3 µM | TGI [36]: 29.1 µM | IC50 [6]: 0.3 µM | inhibition of growth at 10 µM [7]: < 30% | inhibition of growth at 10 µM [8]: 64.2% | GI50 [37]: 9 µM | TGI [37]: 35.2 µM | CC50 ([37]; read-out: LC50 (the source's name)): 81.3 µM | inhibition of growth at 10 µM [9]: < 30% | inhibition of growth at 10 µM [10]: < 30% | inhibition of growth at 10 µM [11]: < 30% | inhibition of growth at 10 µM [12]: < 30% | inhibition of growth at 10 µM [13]: < 30% | inhibition of growth at 10 µM [14]: 78.5% | inhibition of growth at 10 µM [15]: < 30% | inhibition of growth at 10 µM [16]: < 30% | inhibition of growth at 10 µM [17]: < 30% | GI50 [38]: 4.1 µM | LC50 [38]: > 100 µM | TGI [38]: 49.4 µM | inhibition of growth at 10 µM [18]: < 30% | inhibition of growth at 10 µM [19]: < 30% | inhibition of growth at 10 µM [20]: < 30% | inhibition of growth at 10 µM [21]: < 30% | inhibition of growth at 10 µM [22]: < 30% | inhibition of growth at 10 µM [23]: < 30% | inhibition of growth at 10 µM [24]: < 30% | inhibition of growth at 10 µM [25]: < 30% | inhibition of growth at 10 µM [26]: < 30% | inhibition of growth at 10 µM [27]: < 30% | inhibition of growth at 10 µM [28]: 33% | inhibition of growth at 10 µM [29]: 79.2% | inhibition of growth at 10 µM [30]: < 30% | inhibition of growth at 10 µM [31]: < 30% | inhibition of growth at 10 µM [32]: < 30% | inhibition of growth at 10 µM [33]: 34.3% | inhibition of growth at 10 µM [34]: 58.6% | inhibition of growth at 10 µM [35]: < 30%
